For test [1], the target named is Glycogen synthase kinase-3 beta (Homo sapiens) (UniProt P49841). Description: Inhibition of GSK3b assessed as residual activity at 1 uM. The gist of the method:
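Radioactivity-based enzymatic activity assay of the named kinase, run as part of a 131-kinase specificity panel at the National Centre for Protein Kinase Profiling (Dundee). Residual activity was read at the stated single inhibitor concentration.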

Test [2] has as its target Mitogen-activated protein kinase kinase kinase 4 (Homo sapiens) (UniProt Q9Y6R4). Briefly: Inhibition of MAP3K4 assessed as residual activity at 10 uM relative to control.
Test [3] has as its target Bone morphogenetic protein receptor type-1A (Homo sapiens) (UniProt P36894). Description: Inhibition of BMPR1A assessed as residual activity at 10 uM relative to control.
In another test the test system is Mus musculus. Briefly: Inhibition of LRRK2 in mouse assessed as inhibition of Ser935 autophosphorylation in brain at 100 mg/kg, ip by immunoblot method. Also noted: dose 100 mg/kg. It counts as functional, organism-based.
For test [4], the target named is Serine/threonine-protein kinase pim-1 (Homo sapiens) (UniProt P11309). Briefly: Inhibition of PIM1 assessed as residual activity at 10 uM.
For test [5], the target named is T1, Ephrin type-B receptor 3 (Homo sapiens) (UniProt P54753).
T1 sequence (whole entry): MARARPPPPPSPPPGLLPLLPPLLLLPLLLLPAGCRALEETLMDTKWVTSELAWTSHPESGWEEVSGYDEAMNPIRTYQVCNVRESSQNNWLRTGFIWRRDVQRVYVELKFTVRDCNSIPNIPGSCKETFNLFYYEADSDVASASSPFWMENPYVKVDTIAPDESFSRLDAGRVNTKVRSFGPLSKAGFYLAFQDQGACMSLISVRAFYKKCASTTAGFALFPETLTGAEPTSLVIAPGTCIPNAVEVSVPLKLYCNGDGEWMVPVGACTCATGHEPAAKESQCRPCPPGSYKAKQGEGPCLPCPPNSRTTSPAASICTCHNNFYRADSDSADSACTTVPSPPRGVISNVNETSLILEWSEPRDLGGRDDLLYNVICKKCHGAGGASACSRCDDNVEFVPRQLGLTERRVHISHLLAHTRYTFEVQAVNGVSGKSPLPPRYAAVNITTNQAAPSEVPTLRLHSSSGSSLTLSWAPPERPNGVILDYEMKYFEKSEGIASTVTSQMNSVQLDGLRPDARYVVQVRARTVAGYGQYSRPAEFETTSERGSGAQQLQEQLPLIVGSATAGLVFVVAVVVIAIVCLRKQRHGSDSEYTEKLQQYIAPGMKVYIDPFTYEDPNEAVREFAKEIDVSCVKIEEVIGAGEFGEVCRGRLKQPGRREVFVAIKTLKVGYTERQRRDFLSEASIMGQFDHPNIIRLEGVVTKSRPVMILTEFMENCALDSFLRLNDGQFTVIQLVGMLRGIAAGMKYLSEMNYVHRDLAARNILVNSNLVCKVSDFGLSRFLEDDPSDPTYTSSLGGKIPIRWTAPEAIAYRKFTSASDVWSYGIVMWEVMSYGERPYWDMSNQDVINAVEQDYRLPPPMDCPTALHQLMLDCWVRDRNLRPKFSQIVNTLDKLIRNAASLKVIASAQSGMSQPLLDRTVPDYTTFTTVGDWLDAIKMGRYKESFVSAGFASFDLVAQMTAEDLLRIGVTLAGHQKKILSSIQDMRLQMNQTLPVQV
Briefly: Inhibition of EPH-B3 assessed as residual activity at 10 uM. Summed up:
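Standard radioactivity-based enzymatic kinase assays on a 131-kinase panel run by the Dundee profiling service; residual kinase activity recorded.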

For test [6], the target named is Protein-tyrosine kinase 6 (Homo sapiens) (UniProt Q13882). Description: Inhibition of BRK assessed as residual activity at 10 uM. The gist of the method:
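Radioactivity-based enzymatic assay against a panel of 131 kinases (Dundee profiling). Activity remaining was measured with compound present at the stated concentration.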

The target of test [7] is T2, Mitogen-activated protein kinase kinase kinase 7 (Homo sapiens) (UniProt O43318).
T2 sequence (whole entry): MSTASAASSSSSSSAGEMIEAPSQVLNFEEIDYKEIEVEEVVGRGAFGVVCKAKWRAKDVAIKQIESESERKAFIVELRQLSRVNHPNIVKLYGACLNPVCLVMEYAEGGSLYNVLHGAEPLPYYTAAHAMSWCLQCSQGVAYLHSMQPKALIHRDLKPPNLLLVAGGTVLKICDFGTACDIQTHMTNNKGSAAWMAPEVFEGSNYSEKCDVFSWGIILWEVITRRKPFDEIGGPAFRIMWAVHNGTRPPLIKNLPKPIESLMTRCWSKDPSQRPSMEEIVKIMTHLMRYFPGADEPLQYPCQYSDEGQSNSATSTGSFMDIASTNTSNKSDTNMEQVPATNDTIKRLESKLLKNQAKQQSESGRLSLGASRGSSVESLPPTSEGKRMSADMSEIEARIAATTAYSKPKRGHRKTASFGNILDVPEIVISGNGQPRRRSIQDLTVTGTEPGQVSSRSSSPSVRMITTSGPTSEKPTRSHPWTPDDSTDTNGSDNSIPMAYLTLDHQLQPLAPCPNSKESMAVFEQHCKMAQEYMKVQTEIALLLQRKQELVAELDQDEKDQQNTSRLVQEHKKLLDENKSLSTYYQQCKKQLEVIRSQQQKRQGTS
Description: Inhibition of TAK1 assessed as residual activity at 1 uM.

Test [8] addresses Cyclin-dependent kinase 18 (Homo sapiens) (UniProt Q07002). Briefly: Inhibition of PCTK3 assessed as residual activity at 10 uM relative to control.
For test [9], the target named is Serine/threonine-protein kinase DCLK1 (Homo sapiens) (UniProt O15075). Description: Inhibition of DCAMKL1 assessed as residual activity at 10 uM relative to control. The gist of the method:
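Competition kinase-binding assay (KINOMEscan) across a non-redundant panel of 329 kinases beyond the radiometric panel; residual binding expressed relative to control.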

A short description of test [10]: Inhibition of AMPK assessed as residual activity at 10 uM.

Each structure is given as a SMILES string. Active and inactive are the calls of the source. The rule behind the calls is not given here.

Sequence of Serine/threonine-protein kinase pim-1 (Homo sapiens) (P11309 whole entry, looked up): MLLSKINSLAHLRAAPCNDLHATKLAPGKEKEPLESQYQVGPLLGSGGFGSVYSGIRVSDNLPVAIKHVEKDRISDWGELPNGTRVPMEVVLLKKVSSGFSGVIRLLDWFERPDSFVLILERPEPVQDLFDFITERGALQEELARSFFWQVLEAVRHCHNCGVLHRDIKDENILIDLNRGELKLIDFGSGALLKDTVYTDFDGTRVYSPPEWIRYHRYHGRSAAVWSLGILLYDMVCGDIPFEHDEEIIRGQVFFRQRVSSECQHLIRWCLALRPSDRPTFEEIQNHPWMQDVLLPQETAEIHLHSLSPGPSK
Sequence of Mitogen-activated protein kinase kinase kinase 4 (Homo sapiens) (Q9Y6R4 whole entry): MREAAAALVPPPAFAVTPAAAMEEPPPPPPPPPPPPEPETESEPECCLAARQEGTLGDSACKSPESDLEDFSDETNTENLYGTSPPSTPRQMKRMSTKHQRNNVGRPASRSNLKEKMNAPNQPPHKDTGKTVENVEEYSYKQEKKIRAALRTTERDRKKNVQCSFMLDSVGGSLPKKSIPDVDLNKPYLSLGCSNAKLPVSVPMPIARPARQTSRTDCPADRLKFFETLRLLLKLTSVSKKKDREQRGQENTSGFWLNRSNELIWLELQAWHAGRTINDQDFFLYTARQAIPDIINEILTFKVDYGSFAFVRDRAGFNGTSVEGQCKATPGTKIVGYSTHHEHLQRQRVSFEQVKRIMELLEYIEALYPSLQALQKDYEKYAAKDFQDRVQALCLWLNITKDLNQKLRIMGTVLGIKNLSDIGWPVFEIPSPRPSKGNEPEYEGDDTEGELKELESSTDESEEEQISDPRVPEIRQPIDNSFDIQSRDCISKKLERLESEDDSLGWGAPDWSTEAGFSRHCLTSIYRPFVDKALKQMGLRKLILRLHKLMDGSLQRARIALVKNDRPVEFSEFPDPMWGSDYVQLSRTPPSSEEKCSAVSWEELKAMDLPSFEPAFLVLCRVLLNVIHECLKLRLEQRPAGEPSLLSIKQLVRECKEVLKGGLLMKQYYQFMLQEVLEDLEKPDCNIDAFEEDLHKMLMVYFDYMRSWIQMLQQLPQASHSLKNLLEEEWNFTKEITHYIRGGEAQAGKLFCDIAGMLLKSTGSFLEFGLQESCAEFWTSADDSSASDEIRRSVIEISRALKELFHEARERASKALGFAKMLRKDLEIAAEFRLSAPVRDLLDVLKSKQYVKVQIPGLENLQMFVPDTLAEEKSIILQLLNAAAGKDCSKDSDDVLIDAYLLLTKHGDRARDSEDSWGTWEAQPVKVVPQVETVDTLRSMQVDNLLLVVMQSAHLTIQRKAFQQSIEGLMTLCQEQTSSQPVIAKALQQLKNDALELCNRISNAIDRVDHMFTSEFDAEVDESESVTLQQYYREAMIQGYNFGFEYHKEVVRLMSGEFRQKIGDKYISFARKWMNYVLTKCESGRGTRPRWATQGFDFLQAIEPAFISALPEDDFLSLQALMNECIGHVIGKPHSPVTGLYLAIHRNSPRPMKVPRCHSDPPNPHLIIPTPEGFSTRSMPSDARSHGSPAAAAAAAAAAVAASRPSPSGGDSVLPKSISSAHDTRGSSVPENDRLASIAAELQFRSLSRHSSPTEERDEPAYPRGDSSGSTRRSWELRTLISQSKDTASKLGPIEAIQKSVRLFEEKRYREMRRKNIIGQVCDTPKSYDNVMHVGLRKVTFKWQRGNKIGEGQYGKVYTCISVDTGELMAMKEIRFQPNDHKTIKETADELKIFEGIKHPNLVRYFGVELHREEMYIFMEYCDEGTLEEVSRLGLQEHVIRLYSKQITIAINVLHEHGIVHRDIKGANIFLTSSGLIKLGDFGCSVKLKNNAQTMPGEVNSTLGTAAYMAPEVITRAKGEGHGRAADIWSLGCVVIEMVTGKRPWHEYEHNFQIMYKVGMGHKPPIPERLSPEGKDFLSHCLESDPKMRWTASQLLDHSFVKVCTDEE
Sequence of Protein-tyrosine kinase 6 (Homo sapiens) (Q13882 whole entry, looked up): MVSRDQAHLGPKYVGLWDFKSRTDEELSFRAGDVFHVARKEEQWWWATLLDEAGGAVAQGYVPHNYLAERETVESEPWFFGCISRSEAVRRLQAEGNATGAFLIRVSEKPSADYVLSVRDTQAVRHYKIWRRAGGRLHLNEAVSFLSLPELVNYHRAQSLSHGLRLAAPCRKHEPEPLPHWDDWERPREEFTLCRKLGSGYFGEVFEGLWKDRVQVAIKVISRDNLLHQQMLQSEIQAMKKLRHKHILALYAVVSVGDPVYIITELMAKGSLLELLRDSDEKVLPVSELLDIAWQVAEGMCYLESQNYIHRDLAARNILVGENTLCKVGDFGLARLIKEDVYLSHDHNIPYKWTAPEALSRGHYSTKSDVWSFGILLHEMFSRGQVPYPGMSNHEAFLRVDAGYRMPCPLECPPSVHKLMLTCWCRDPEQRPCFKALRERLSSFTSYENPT
Sequence of Serine/threonine-protein kinase DCLK1 (Homo sapiens) (O15075 whole entry): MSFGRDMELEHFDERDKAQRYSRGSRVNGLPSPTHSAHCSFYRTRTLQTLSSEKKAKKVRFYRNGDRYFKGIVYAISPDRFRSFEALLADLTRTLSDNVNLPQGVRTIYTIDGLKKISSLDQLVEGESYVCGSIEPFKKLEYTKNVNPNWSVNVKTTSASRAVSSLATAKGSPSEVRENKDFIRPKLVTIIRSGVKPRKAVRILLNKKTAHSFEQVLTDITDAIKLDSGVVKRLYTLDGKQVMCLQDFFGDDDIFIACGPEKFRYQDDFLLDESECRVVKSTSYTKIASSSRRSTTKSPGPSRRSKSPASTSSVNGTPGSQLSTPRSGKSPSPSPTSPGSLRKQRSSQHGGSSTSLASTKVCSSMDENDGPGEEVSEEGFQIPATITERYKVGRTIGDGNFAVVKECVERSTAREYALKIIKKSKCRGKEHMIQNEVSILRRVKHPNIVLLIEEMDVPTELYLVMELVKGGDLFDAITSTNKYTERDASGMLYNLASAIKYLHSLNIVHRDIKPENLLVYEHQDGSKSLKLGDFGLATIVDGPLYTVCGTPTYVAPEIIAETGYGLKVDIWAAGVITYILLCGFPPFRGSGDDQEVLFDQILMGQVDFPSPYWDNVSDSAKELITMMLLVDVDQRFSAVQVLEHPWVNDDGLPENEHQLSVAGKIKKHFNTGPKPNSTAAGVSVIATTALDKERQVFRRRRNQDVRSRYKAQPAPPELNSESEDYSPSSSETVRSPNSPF
Sequence of Glycogen synthase kinase-3 beta (Homo sapiens) (P49841 whole entry, looked up): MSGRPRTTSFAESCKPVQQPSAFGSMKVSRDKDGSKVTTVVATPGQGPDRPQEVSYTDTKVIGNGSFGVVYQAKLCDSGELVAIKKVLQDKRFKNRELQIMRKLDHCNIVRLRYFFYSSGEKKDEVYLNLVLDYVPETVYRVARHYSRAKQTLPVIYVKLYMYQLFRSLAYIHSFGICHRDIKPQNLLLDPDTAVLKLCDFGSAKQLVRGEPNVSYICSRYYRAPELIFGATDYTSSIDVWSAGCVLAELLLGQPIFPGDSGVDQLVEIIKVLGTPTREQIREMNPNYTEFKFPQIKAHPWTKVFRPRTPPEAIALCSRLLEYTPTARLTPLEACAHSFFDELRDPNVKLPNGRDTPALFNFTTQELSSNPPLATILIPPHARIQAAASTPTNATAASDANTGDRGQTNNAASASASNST
Sequence of Cyclin-dependent kinase 18 (Homo sapiens) (Q07002 whole entry): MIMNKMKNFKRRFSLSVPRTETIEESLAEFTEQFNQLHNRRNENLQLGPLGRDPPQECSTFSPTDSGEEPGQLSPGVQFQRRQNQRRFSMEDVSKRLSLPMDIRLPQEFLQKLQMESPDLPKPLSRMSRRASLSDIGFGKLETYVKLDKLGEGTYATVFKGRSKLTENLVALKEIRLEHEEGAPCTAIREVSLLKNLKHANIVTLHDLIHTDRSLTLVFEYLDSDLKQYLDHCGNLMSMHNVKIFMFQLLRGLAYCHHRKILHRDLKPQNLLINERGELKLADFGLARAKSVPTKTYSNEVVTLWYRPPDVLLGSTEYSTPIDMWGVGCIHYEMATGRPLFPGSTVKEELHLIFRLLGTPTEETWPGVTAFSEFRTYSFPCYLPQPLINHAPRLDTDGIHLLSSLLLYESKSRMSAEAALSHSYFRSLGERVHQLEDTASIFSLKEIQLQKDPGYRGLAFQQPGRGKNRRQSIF
Sequence of Bone morphogenetic protein receptor type-1A (Homo sapiens) (P36894 whole entry): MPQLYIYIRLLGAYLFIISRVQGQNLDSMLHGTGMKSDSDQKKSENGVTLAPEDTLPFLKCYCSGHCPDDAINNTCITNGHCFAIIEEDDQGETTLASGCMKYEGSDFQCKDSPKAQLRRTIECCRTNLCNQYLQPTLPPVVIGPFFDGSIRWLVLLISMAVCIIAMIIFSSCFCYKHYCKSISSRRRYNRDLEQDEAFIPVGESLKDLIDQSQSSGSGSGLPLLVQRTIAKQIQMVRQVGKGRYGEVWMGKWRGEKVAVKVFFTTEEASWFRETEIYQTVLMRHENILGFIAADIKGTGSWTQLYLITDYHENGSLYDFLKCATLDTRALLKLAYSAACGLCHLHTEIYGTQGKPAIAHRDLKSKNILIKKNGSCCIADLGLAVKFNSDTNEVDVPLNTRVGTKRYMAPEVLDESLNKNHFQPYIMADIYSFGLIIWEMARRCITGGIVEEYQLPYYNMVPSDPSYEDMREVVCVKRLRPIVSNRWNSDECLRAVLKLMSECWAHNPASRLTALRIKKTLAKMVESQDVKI

With `O=C(Nc1cccnc1)c1cc(-c2ccnc(F)c2)ccc1OCc1ccccc1`, the Activity came to 119% in [1]; 80% in [2]; 41% in test [3]; 109% in test [4]; 113% in test [5]; 101% in test [6]. The Activity in [7] came to 108%; in test [8], 58%; in [9], 57%; in [10], 90%. The inhibition entry in the test with Mus musculus is “inactive”.

Values taken from ChEMBL document CHEMBL2203081 (Bioorg Med Chem Lett, 2012).
